PTEN del growth – PTEN-deleted cell growth suppression; HCT116 PTEN-null viability, CellTiter-Glo, 60 h; hits give low values; viability, % at 10 µM; hit rate 1.2% among 140,000; AID 827;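 active = viability at or below a set limit, 4 SD under the median of all tested compounds, cut at about 3.7% in these data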;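 note: PTEN knockout HCT116 line with beta catenin targeted HCT116 as companion control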
Lmaj promast – reduces viability of Leishmania major promastigotes. resazurin fluorescence viability. inhibition, % at 10 µM. hit rate 9% among 200,000. AID 1063; in the data active = inhibition above about 50%;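 note: promastigotes grown with compound for 44 hours at 28 °C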
Dynein transport – blocks dynein driven cargo transport along microtubules; 3617.4 mouse cells, GR-EGFP nuclear translocation imaging; test concentration mostly 20 µM; stimulated with dexamethasone, 1 µM; hits give low values; z-score, hits read low; hit rate 0.47% among 220,000; AID 1381;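 active = plate z-score of nuclear minus cytoplasmic receptor signal below a set negative limit, without overly bright fluorescence or cell loss, cut at about -3.5 in these data, passing the limit was not always enough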;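 note: z-score of nuclear minus cytoplasmic ring GR-EGFP intensity difference per well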
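Medium: Induction medium lacking tetracycline, stripped serum | Probe or stimulus: 1.0 µM final dexamethasone stimulus | Schedule: 48 h induction, then 1 h compound, then 30 min agonist, 37 °C | Signal: Automated 10x imaging of fixed Hoechst-stained cells | Evaluation: Per-cell GR-EGFP intensity, nucleus versus surrounding cytoplasmic ring, well-averaged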
HCT116 bCat-KO – beta-catenin-lacking colon tumor cell growth suppression | HCT116 beta-catenin knockout viability, CellTiter-Glo, 60 h; hits give low values | viability, % at 10 µM | hit rate 1.5% among 140,000 | AID 818;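 active = viability at or under a set limit, the compound median less 4 SD, cut at about 6% in these data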;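 note: 0% = Hyamine 1622 control at 20 µM and 100% = untreated cell control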
Autophagy HCS – modulators of autophagy; hit rate 0.98% among 190,000; calls only at 10 µM (by protocol); MEF GFP-LC3 puncta imaging; test concentration mostly 10 µM;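 active = percentage of spot-positive cells more than 3 SD above its plate mean, without a fluorescence outlier flag or 80% toxicity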;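 note: spot-positive cell cutoff set from DMSO-treated cells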
* marks the source's active call; other numbers are inactive results; i = inactive; . = no result shown; + = active, no number. Sampled rows, rich in hits. Any-hit rate of the full collection: about 9.2%.

SMILES	PTEN del growth	Lmaj promast	Dynein transport	HCT116 bCat-KO	Autophagy HCS
CCCOc1ccc(C(C(=O)OCCN(CC)CC)c2ccccc2)cc1 (stereo not drawn)	110.3	98.6*	-0.783	99.5	i
Cc1ccc(C(=O)Nc2nn(C)c3cccc(F)c23)cc1	.	.	2.25	.	.
CCCCNCCCOc1cccc(Cl)c1Cl	62.1	100.5*	2.75	45.0	i
CC(C)NC(=O)C1CCN(c2ccc(S(=O)(=O)N3CCOCC3)cc2Cl)CC1	.	.	0.327	.	.
OC(COCc1cccs1)CN1CCN(c2cccc(Cl)c2)CC1 (stereo not drawn)	88.4	98.6*	0.0347	82.8	i
O=C(CCC1CCCCC1)Nc1c[nH]c(=O)[nH]c1=O	93.4	0.8	-0.237	70.1	i
CCc1ccc(S(=O)(=O)Nc2cc(SCC(=O)O)c(O)c3ccccc23)cc1	.	98.6*	0.805	.	i
CCn1c(-c2cccnc2Cl)nc2ccccc21	90.4	-0.1	-0.655	94.8	i
CCCN(CCC)C(=O)CC(c1ccccc1)c1cc(C)ccc1O (stereo not drawn)	72.7	14.3	0.323	80.0	i
O=C(NC1=C(NC2CCS(=O)(=O)C2)C(=O)c2ccccc2C1=O)c1ccccc1 (stereo not drawn)	.	99.4*	-2.09	.	i
O=C(/C=C/Nc1ccc([N+](=O)[O-])cc1Br)c1cccc2ccccc12	76.1	75.3*	-0.373	80.9	i
CCOC(=O)c1c(C)n(C)c2ccc(O)c(CN(CC)CC)c12	64.7	61.9*	-0.754	59.1	i
O=C(O)c1cccnc1Sc1ccc(Cl)cc1	.	4.5	0.149	.	+
Cc1cc2c(cc(C(=O)NCCCN3CCOCC3)n2Cc2ccc(Cl)cc2)o1	86.7	98.6*	0.527	77.4	i
CN(C)C(CNC(=S)Nc1ccc(Cl)cc1)c1cccnc1 (stereo not drawn)	.	5.3	-0.0165	.	i
CCOc1ccc(NC(=S)N2CCN(CCN3C(=O)c4cccc5cccc(c45)C3=O)CC2)cc1	.	71.0*	1.37	.	i
COc1cccc(-c2nc(-c3ccccc3)nc(N3CCN(C)CC3)c2C#N)c1	.	50.8*	0.212	.	i
CCCN1CCC2(CC1)C(C#N)=C(N)Oc1c2sc2nc(C)cc(C)c12	81.6	52.0*	-0.5	81.4	i
Cc1cccc(OCC(=O)NCC(=O)N/N=C/c2cc(Br)ccc2OCc2ccccc2)c1	86.4	92.0*	-0.103	96.7	i
Cn1c(NNC(=O)C2CCCCC2)cc(=O)n(C)c1=O	.	-0.6	0.546	.	+
COC(=O)c1ccc(C(=O)OC)c(NC(=O)COC(=O)C2CC2C)c1 (stereo not drawn)	101.0	75.8*	-0.481	94.4	i
C/C(=N\NC(=O)c1cccc(Br)c1)c1cccc(NC(=O)c2ccc(C)o2)c1	86.0	56.1*	0.612	88.4	i
Cc1c(C(=O)NCCSCc2ccccc2Cl)cccc1[N+](=O)[O-]	97.1	32.7	0.937	90.8	i
O=C(NC(=S)NCCN1CCOCC1)c1ccc(F)cc1	92.0	-5.3	0.158	92.5	i
O=C(NCC1CCCN(Cc2cccc(C(F)(F)F)c2)C1)c1ccc(F)cc1 (stereo not drawn)	.	80.4*	-0.414	.	i
SMILES	PTEN del growth	Lmaj promast	Dynein transport	HCT116 bCat-KO	Autophagy HCS
CC/C(C)=N/NC(=S)NCc1ccco1	92.7	-1.5	-0.673	93.2	i
O=c1c2ccccc2c(/C=N/c2n[nH]c(CCCO)n2)c(O)n1-c1ccccc1Cl	.	-6.4	0.456	.	i
O=C(Nc1nccs1)c1cc2cc(Cl)ccc2oc1=O	.	.	0.24	.	.
CCCCCC[N+](C)(C)CC/C=C1/c2ccccc2Sc2ccc(Cl)cc21	.	.	0.268	.	.
CCN1CCN(C(=O)c2ccc(CSc3ccc(C)cc3)cc2)CC1	80.5	100.4*	-0.463	94.4	i
Cc1cc(C)cc(NC(=O)C(Sc2ncnc3ccccc23)c2ccccc2)c1 (stereo not drawn)	64.9	57.3*	-0.408	63.3	i
CCOC(=O)C(=O)N1c2ccccc2C(N(C(=O)C(=O)OCC)c2ccccc2)CC1C (stereo not drawn)	.	.	-0.665	.	.
CC(C)(C)n1nnnc1C(c1ccc(F)cc1)N(Cc1ccc(F)cc1)Cc1ccco1 (stereo not drawn)	15.7	18.1	-0.265	8.5	i
